According to ChEMBL document CHEMBL1140861, “Short antisense oligonucleotides with novel 2'-4' conformationaly restricted nucleoside analogues show improved potency without increased toxicity in animals” (J Med Chem, 2009):
Activity calls are given as the source filed them. No cut-off for these calls is given here.

Key:
Homo sapiens = assay: Decrease in low density lipoprotein cholesterol level in normal human at 50 to 400 […] by standard enzyme-based colorimetric assay; assay type: functional, organism-based; set-up: scale not given: the % may be the effect or the level left
Mus musculus [1] = assay: Reduction of PTEN mRNA level in ip dosed BALB/c mouse liver administered twice a week for 3 weeks measured after 72 hrs of last dose; assay type: functional
Summary of the method: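 Male Balb/c mice, 6 weeks old, dosed ip twice weekly for 3 weeks at 0.5, 1.5, 4.7 and 15 mg/kg (two ASOs) or 0.7, 2.3, 7.2 and 23 mg/kg (MOE control); sacrificed 72 h after last dose; ALT, liver PTEN mRNA, liver and spleen weights and body weight gain assessed; ED50 derived; errors as sd.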

Mus musculus [2] = assay: Hepatotoxicity in ip dosed BALB/c mouse assessed as increase in liver ALT level at 5 to 10 times of ED50 after 72 hrs; assay type: toxicity, organism-based; details: in vivo
Mus musculus [3] = assay: Hepatotoxicity in BALB/c mouse assessed as increase in liver ALT level at 60 mg/kg, ip after 72 hrs; assay type: toxicity, organism-based; set-up: dose 60 mg/kg, route intraperitoneal; details: in vivo
Mus musculus [4] = species: Mus musculus; assay: Binding affinity to mouse PTEN mRNA assessed as melting temperature
Summary of the method: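 Tm of ASO–RNA duplex, i.e. melting temperature of the ASO hybridised to its complementary RNA.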

bEND = assay: Reduction in mouse PTEN mRNA level expressed in mouse bEND cells; assay type: functional, cell-based
Summary of the method: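 bEND mouse brain endothelial cells transfected with ASO using lipofectin; PTEN mRNA reduction measured over a dose range; IC50 taken from dose-response curves.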

Mus musculus [5] = assay: Reduction of PTEN mRNA level in ip dosed BALB/c mouse liver after 72 hrs; assay type: functional
Mus musculus [6] = assay: Reduction of PTEN mRNA level in BALB/c mouse liver at 37 mg/kg, ip after 72 hrs; assay type: functional, organism-based; set-up: dose 37 mg/kg
Mus musculus [7] = assay: Reduction of PTEN mRNA level in BALB/c mouse liver at 60 mg/kg, ip after 72 hrs; assay type: functional, organism-based; set-up: dose 60 mg/kg
Mus musculus [8] = assay: Reduction of PTEN level in ip dosed BALB/c mouse liver at 37 mg/kg by Western blot analysis; assay type: functional, organism-based; set-up: dose 37 mg/kg
Mus musculus [9] = assay: Metabolic stability in BALB/c mouse liver assessed as antisense oligonucleotide level at 18 mg/kg; assay type: ADME, organism-based; set-up: dose 18 mg/kg; details: in vivo
Mus musculus [10] = assay: Reduction of PTEN mRNA level in BALB/c mouse liver at 32 mg/kg, ip after 72 hrs; assay type: functional, organism-based; set-up: dose 32 mg/kg
Summary of the method: (§1)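 Balb/c mice, 6 weeks old, n = 4 per dose group, single ip doses of 32, 66 or 100 mg/kg; killed 72 h after administration; serum ALT and liver PTEN mRNA quantified after sacrifice; errors as sd.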

Mus musculus [11] = assay: Reduction of PTEN mRNA level in BALB/c mouse liver at 66 mg/kg, ip after 72 hrs; assay type: functional, organism-based; set-up: dose 66 mg/kg; summary of the method: as §1
Mus musculus [12] = assay: Reduction of PTEN mRNA level in BALB/c mouse liver at 100 mg/kg, ip after 72 hrs; assay type: functional; summary of the method: as §1
Mus musculus [13] = assay: Hepatotoxicity in BALB/c mouse assessed as increase in liver ALT level at 32 mg/kg, ip after 72 hrs; assay type: toxicity, organism-based; set-up: dose 32 mg/kg, route intraperitoneal; details: in vivo; summary of the method: as §1
Mus musculus [14] = assay: Hepatotoxicity in BALB/c mouse assessed as increase in liver ALT level at 66 mg/kg, ip after 72 hrs; assay type: toxicity, organism-based; set-up: dose 66 mg/kg, route intraperitoneal; details: in vivo; summary of the method: as §1
Mus musculus [15] = assay: Hepatotoxicity in BALB/c mouse assessed as increase in liver ALT level at 100 mg/kg, ip after 72 hrs; assay type: toxicity, organism-based; set-up: dose 100 mg/kg, route intraperitoneal; details: in vivo; summary of the method: as §1
Mus musculus [16] = assay: Hepatotoxicity in BALB/c mouse assessed as increase in liver ALT level at 35 mg/kg, ip after 72 hrs; assay type: toxicity, organism-based; set-up: dose 35 mg/kg, route intraperitoneal; details: in vivo
Summary of the method: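 Single ip injection of 35 mg/kg ASO into male Balb/c mice, 6 weeks old, n = 4 per group, saline control; sacrificed 72 h after dosing and ALT recorded; ANOVA with Tukey's post hoc test.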

Mus musculus [17] = assay: Hepatotoxicity in BALB/c mouse assessed as increase in liver ALT level at 35 mg/kg, ip after 72 hrs; details: in vivo
Mus musculus [18] = assay: as above; details: in vivo; remark: listed apart in the source

Row | SMILES | Activity (Homo sapiens) [%] | ED50 (Mus musculus [1]) [mg/kg] | Activity (Mus musculus [2]) | Activity (Mus musculus [3]) | Tm (Mus musculus [4]) [°C] | IC50 (bEND) [nM] | ED50 (Mus musculus [5]) [mg/kg] | Activity (Mus musculus [6]) | Activity (Mus musculus [7]) | Activity (Mus musculus [8]) | Stability (Mus musculus [9]) [µg/g] | Activity (Mus musculus [10]) | Activity (Mus musculus [11]) | Activity (Mus musculus [12]) | Activity (Mus musculus [13]) | Activity (Mus musculus [14]) | Activity (Mus musculus [15]) | Activity (Mus musculus [16]) | Activity (Mus musculus [17]) | Activity (Mus musculus [18])
1 | COCCO[C@@H]1[C@H](SP(=O)(O)OC[C@H]2O[C@@H](n3cc(C)c(=O)[nH]c3=O)[C@H](OCCOC)[C@@H]2SP(=O)(O)OC[C@H]2O[C@@H](n3cc(C)c(N)nc3=O)[C@H](OCCOC)[C@@H]2SP(=O)(O)OC[C@H]2O[C@@H](n3cnc4c(N)ncnc43)C[C@@H]2SP(=O)(O)OC[C@H]2O[C@@H](n3cnc4c(=O)[nH]c(N)nc43)C[C@@H]2SP(=O)(O)OC[C@H]2O[C@@H](n3cc(C)c(=O)[nH]c3=O)C[C@@H]2SP(=O)(O)OC[C@H]2O[C@@H](n3cc(C)c(N)nc3=O)C[C@@H]2SP(=O)(O)OC[C@H]2O[C@@H](n3cc(C)c(=O)[nH]c3=O)C[C@@H]2SP(=O)(O)OC[C@H]2O[C@@H](n3cnc4c(=O)[nH]c(N)nc43)C[C@@H]2SP(=O)(O)OC[C@H]2O[C@@H](n3cc(C)c(N)nc3=O)C[C@@H]2SP(=O)(O)OC[C@H]2O[C@@H](n3cc(C)c(=O)[nH]c3=O)C[C@@H]2SP(=O)(O)OC[C@H]2O[C@@H](n3cc(C)c(=O)[nH]c3=O)C[C@@H]2SP(=O)(O)OC[C@H]2O[C@@H](n3cc(C)c(N)nc3=O)C[C@@H]2SP(=O)(O)OC[C@H]2O[C@@H](n3cnc4c(=O)[nH]c(N)nc43)[C@H](OCCOC)[C@@H]2SP(=O)(O)OC[C@@H]2O[C@H](n3cc(C)c(N)nc3=O)[C@@H](OCCOC)[C@H]2SP(=O)(O)OC[C@@H]2O[C@H](n3cnc4c(N)ncnc43)[C@@H](OCCOC)[C@H]2SP(=O)(O)OC[C@@H]2O[C@H](n3cc(C)c(N)nc3=O)[C@@H](OCCOC)[C@H]2SP(=O)(O)OC[C@@H]2O[C@H](n3cc(C)c(N)nc3=O)[C@@H](OCCOC)[C@H]2O)[C@@H](COP(=O)(O)S[C@H]2[C@@H](OCCOC)[C@H](n3cc(C)c(N)nc3=O)O[C@@H]2COP(=O)(O)S[C@H]2[C@@H](OCCOC)[C@H](n3cnc4c(=O)[nH]c(N)nc43)O[C@@H]2CO)O[C@H]1n1cc(C)c(N)nc1=O | 6 | – | – | – | – | – | – | – | – | – | – | – | – | – | – | – | – | – | – | –
2 | Cc1cn([C@@H]2O[C@@]3(COP(O)(=S)O[C@H]4[C@H]5OC[C@]4(COP(O)(=S)O[C@H]4C[C@H](n6cc(C)c(=O)[nH]c6=O)O[C@@H]4COP(O)(=S)O[C@H]4[C@@H](O)[C@H](n6cnc7c6N=CNC7N)O[C@@H]4COP(O)(=S)O[C@H]4[C@@H](O)[C@H](n6cnc7c(=O)[nH]c(N)nc76)O[C@@H]4COP(O)(=S)O[C@H]4[C@@H](O)[C@H](n6ccc(N)nc6=O)O[C@@H]4COP(O)(=S)O[C@H]4[C@@H](O)[C@H](n6cnc7c(N)ncnc76)O[C@@H]4COP(O)(=S)O[C@H]4[C@@H](O)[C@H](n6ccc(N)nc6=O)O[C@@H]4COP(O)(=S)O[C@H]4[C@@H](O)[C@H](n6cc(C)c(=O)[nH]c6=O)O[C@@H]4COP(O)(=S)O[C@H]4[C@@H](O)[C@H](n6cnc7c(=O)[nH]c(N)nc76)O[C@@H]4COP(O)(=S)O[C@H]4[C@@H](O)[C@H](n6cnc7c(=O)[nH]c(N)nc76)O[C@@H]4COP(O)(=S)O[C@H]4[C@@H](O)[C@H](n6ccc(N)nc6=O)O[C@@H]4COP(O)(=S)O[C@H]4[C@H]6OC[C@]4(COP(O)(=S)O[C@H]4[C@H]7OC[C@]4(CO)O[C@H]7n4cc(C)c(=O)[nH]c4=O)O[C@H]6n4cc(C)c(N)nc4=O)O[C@H]5n4cc(C)c(=O)[nH]c4=O)CO[C@@H]2[C@@H]3O)c(=O)nc1N (some centres not stated) | – | 2.1 | Toxic | Non-toxic | 60.6 | 4.9 | 6 | Active | Active | Active | 25 | Active | Active | Active | Non-toxic | Toxic | Toxic | – | – | –
3 | Cc1cn([C@@H]2O[C@@]3(COP(O)(=S)O[C@@H]4[C@@H](OP(O)(=S)OC[C@H]5O[C@@H](n6cc(C)c(=O)[nH]c6=O)[C@H](O)[C@@H]5OP(O)(=S)OC[C@H]5O[C@@H](n6cnc7c(=O)[nH]c(N)nc76)[C@H](O)[C@@H]5OP(O)(=S)OC[C@H]5O[C@@H](n6cnc7c(=O)[nH]c(N)nc76)[C@H](O)[C@@H]5OP(O)(=S)OC[C@H]5O[C@@H](n6ccc(N)nc6=O)[C@H](O)[C@@H]5OP(O)(=S)OC[C@H]5O[C@@H](n6cc(C)c(=O)[nH]c6=O)[C@H](O)[C@@H]5OP(O)(=S)OC[C@H]5O[C@@H](n6cnc7c(=O)[nH]c(N)nc76)[C@H](O)[C@@H]5OP(O)(=S)OC[C@H]5O[C@@H](n6ccc(N)nc6=O)[C@H](O)[C@@H]5OP(O)(=S)OC[C@H]5O[C@@H](n6cnc7c(N)ncnc76)[C@H](O)[C@@H]5OP(O)(=S)OC[C@H]5O[C@@H](n6cnc7c(=O)[nH]c(N)nc76)[C@H](O)[C@@H]5OP(O)(=S)OC[C@@]56CO[C@@H]([C@H](n7cc(C)c(N)nc7=O)O5)[C@@H]6OP(O)(=S)OC[C@@]56CO[C@@H]([C@H](n7cc(C)c(=O)[nH]c7=O)O5)[C@@H]6O)O[C@@H](n5cnc6c(N)ncnc65)[C@@H]4O)CO[C@@H]2[C@@H]3OP(O)(=S)OC[C@@]23CO[C@@H]([C@H](n4cc(C)c(=O)[nH]c4=O)O2)[C@@H]3O)c(=O)nc1N (some centres not stated) | – | – | – | – | – | – | – | Active | Active | – | – | – | – | – | – | – | – | Toxic | Toxic | Toxic
